Screens: PubChem, The Scripps Research Institute Molecular Screening Center
ROCK2 blocker: blocks human Rho kinase 2 activity; O75116; purified ROCK2, Kinase-Glo ATP depletion luminescence; inhibition, % at 6 µM; 0.35% of 60,000 active;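 active means inhibition above the screen-wide mean inhibition plus 3 SD, cut at about 18% in these data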;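 further: plate controls were DMSO wells for no effect and Y-27632 control wells after no-enzyme background subtraction for full effect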
PKA kinase inh: PKA (human) kinase inhibition; P17612; inhibition, % at 6 µM; 0.1% of 65,000 active; PKA Kemptide phosphorylation, Kinase-Glo ATP luminescence;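 active means inhibition above the screen-wide mean inhibition plus 3 SD, cut at about 21% in these data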
JNK3 blocker: inhibitors of human JNK3 kinase; 0.61% of 60,000 active; purified JNK3 kinase activity, HTS; inhibition, % at 8 µM; P53779; AID 746; in the data active means inhibition above about 17%;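 further: 0% = DMSO and 100% = reference inhibitor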
Target sequence (P53779 whole entry, looked up): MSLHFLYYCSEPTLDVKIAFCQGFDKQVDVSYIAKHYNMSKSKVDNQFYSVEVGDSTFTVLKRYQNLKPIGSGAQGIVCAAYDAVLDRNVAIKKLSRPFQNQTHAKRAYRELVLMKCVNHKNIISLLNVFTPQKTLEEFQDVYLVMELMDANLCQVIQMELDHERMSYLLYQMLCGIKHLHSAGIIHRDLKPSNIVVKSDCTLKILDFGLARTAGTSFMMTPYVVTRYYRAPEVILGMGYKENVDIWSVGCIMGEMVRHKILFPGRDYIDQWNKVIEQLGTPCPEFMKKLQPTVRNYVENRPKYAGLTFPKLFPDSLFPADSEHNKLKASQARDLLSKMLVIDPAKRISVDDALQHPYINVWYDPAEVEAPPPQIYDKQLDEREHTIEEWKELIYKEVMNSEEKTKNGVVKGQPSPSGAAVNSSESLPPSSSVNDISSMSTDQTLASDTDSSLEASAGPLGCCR
RORA act: activators of human nuclear receptor RORA | P35398 | CHO-K1 Gal4-RORA LBD luciferase reporter, luminescence; percent increase over mock-subtracted basal signal | activation, % at 10 µM | 1.5% of 65,000 active | AID 560;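 active means activation above the mean of all tested compounds plus 3 SD, cut at about 49% in these data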;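 further: 0% = DMSO-treated RORA cells and 100% = added signal equal to DMSO minus mock-transfected cells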
MMP-13 inhibitor: MMP13 (human) collagenase inhibition; MMP-13 fTHP FRET cleavage, Mca fluorescence; inhibition, % at 4 µM; 0.07% of 65,000 active;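 active means inhibition above the mean of compound-free control plate wells plus 3 SD, cut at about 14% in these data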;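 further: 0% = DMSO wells and 100% = wells with reference MMP-13 inhibitor after basal subtraction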
SF1 activator: SF-1 (human) activation; Q13285; CHO-K1 Gal4-SF-1 LBD luciferase reporter; % increase over DMSO SF-1-specific signal; activation, % at 10 µM; 1.9% of 65,000 active;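 active means activation above the mean activation of all tested compounds plus 3 SD, cut at about 50% in these data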
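Assay system – CHO-K1 cells with Gal4–hSF-1 LBD chimera plus Gal4-driven luciferase · Quantity – 4,000 cells per well · Times – compound added 1 h post-seeding, 20 h exposure at 37 °C, 5% CO2 · Measured by – luciferase light emission · Benchmarks – DMSO and mock-transfected background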
Numbers without * were called inactive; x = no result shown. Compounds with a hit are over-represented: about 3.4% of the library has one in this group of screens.

SMILES | ROCK2 blocker | PKA kinase inh | JNK3 blocker | RORA act | MMP-13 inhibitor | SF1 activator
O=C(Nc1nc2ccccc2s1)C1CCCO1 (stereo not drawn) | 6 | 4 | 4 | 43 | 3 | 59*
CC(C)n1nc(C(=O)OCC(=O)N(C)C2CCS(=O)(=O)C2)c2ccccc2c1=O (stereo not drawn) | 0 | 0 | 21* | -26 | -1 | 7
CCOC(=O)c1nn(-c2ccc3c(c2)CCN3C(C)=O)cc1O | x | 4 | x | 58* | -366 | 65*
COc1ccc(-c2coc3cc(O)ccc3c2=O)cc1OC | 0 | -5 | 4 | 78* | -19 | 37
COC(=O)Cc1ccc(NC(=O)c2ccc(Br)o2)cc1 | 2 | 7 | 14 | 35 | 6 | 48
O=C(CSc1ccccn1)c1ccc2c(c1)OCO2 | 2 | 0 | -3 | 9 | 2 | 61*
O=C(NCc1ccccc1)NC1CCCCC1 | 1 | 5 | 3 | 38 | -6 | 28
CCOc1ccc(-c2noc(-c3cccnc3)n2)cc1OC | 13 | 0 | -6 | 57* | -2 | 14
c1ccc(OCCOc2ncnc3sccc23)cc1 | 3 | 11 | 9 | 39 | 1 | 53*
CCC(C(=O)O)n1nnc(-c2ccc(-c3ccc(OC)cc3)cc2)n1 (stereo not drawn) | 4 | 10 | -3 | 23 | -3 | -1
Nc1ccc2oc(-c3ccccn3)nc2c1 | x | -1 | x | 23 | 2 | 36
O=C(O)CCC(=O)Nc1nc(-c2ccccc2)cs1 | 1 | 3 | -3 | 1 | 0 | -6
O=C(Nc1ccccc1)N1CC=C(c2ccccc2)CC1 | 4 | 5 | -7 | 49* | -1 | 87*
CSc1nnc2c3cc(C)ccc3n(Cc3ccccc3)c2n1 | 7 | 10 | 0 | -7 | 1 | -18
OCCOCCNc1ncnc2c1cnn2-c1ccccc1 | 3 | 4 | -3 | -5 | -24 | 46
CC1=C(C#N)c2nc(N)c(C#N)c(C)c2/C1=C\c1ccccc1 | -2 | 4 | 0 | -27 | -7 | -3
CCCC(=O)Nc1cc(=O)n(C)c(=O)n1C | 4 | 3 | 4 | 4 | -4 | 5
O=C(O)CCC(NS(=O)(=O)c1ccc(N2CCCC2=O)cc1)C(=O)O (stereo not drawn) | 8 | 12 | 5 | -8 | 1 | 2
CC(C)(C)c1cc(NC(=O)c2cccnc2)no1 | 2 | 9 | -4 | 37 | -1 | 75*
CN(C)/C=N/c1cnc(C(=O)c2ccc(Cl)cc2)n1C | 1 | 6 | -11 | 76* | 2 | 48
O=C(NCCCN1CCCC1=O)c1cccc(C(F)(F)F)c1 | 2 | 0 | -4 | 2 | 0 | 8
CN(C(=O)c1cccnc1)c1nnc(-c2ccccn2)s1 | 0 | 6 | -8 | 39 | -48 | 70*
Cc1csc2nc(CSc3nncn3-c3ccccc3)c(Br)n12 | 0 | -2 | 2 | -2 | -2 | 21
CCOc1ccc(Nc2cc(C)nc(-n3nc(C)cc3C)n2)cc1 | 7 | 3 | 2 | -24 | 1 | -65
Clc1ccccc1-c1nnc2sc(-c3ccncc3)nn12 | 23* | 11 | 3 | -18 | 5 | 4
SMILES | ROCK2 blocker | PKA kinase inh | JNK3 blocker | RORA act | MMP-13 inhibitor | SF1 activator
O=C(CN1C(=O)CCSc2ccccc21)Nc1ccc2c(c1)OCO2 | -1 | -3 | 4 | -13 | -1 | -9
COC(=O)c1cccc(NC(=O)CSc2nnc(C)n2Cc2ccccc2)c1 | 4 | -8 | -2 | 0 | 5 | -7
Cc1cccc(-n2ncc3c(NCCN4CCOCC4)ncnc32)c1 | 10 | 6 | 9 | 2 | -8 | 31
CCC(=O)Nc1cccc(NC(=O)c2cc3ccccc3o2)c1 | 5 | 8 | 8 | 58* | 4 | 25
CC(C)(C)n1ncc2c(=O)n(CC(=O)NCc3ccco3)cnc21 | -1 | 4 | -4 | 38 | 7 | 50*
Brc1ccc(-c2nn3c(-c4ccco4)nnc3s2)o1 | 4 | 0 | 25* | -2 | 3 | -2
Cc1ncsc1C(=O)Nc1nc2c(s1)CCCC2 | -17 | -4 | -1 | 57* | 2 | 66*
OCCOCCNc1ncnc2c1cnn2-c1ccc(Cl)cc1 | -5 | 2 | 1 | 7 | -22 | 64*
O=C(NC1CCCCC1)c1cc2nc(-c3ccco3)cc(C(F)(F)F)n2n1 | 3 | 3 | 7 | 16 | -21 | 11
O=C(c1ccco1)n1c(=S)nc2ccccn21 | 1 | -6 | 6 | 77* | -2 | 32
Cc1cccc(-n2ncc3c(N(CCO)CCO)ncnc32)c1 | -6 | 10 | 1 | 68* | 1 | 19
O=C(Nc1nc2c(s1)CCCC2)c1ccc2ncsc2c1 | 3 | -6 | 7 | 50* | 5 | 38
CCOC(=O)c1c(NC(=O)CSc2nnc(CNc3ccc(F)cc3)o2)sc(C(C)=O)c1C | 6 | 4 | -4 | 10 | -2 | 5
Cc1c(C(=O)N2CCCCC2)sc(N)c1C#N | 26* | -2 | -1 | -16 | 4 | -8
CCc1ccc(NC(=O)c2noc3c2CCCCC3)cc1 | 6 | 7 | -5 | 67* | -5 | 67*
N#Cc1cc2c(nc1SCC(=O)NCc1ccc3c(c1)OCO3)CCCCC2 | -3 | 1 | 0 | -28 | 4 | -15
CCCC(=O)Nc1ccc(C(=O)n2nnc3ccccc32)cc1 | 6 | 3 | 3 | -4 | 0 | 3
CN(C)c1ccc(-c2nn3c(-c4ccccc4Cl)nnc3s2)cc1 | 4 | 7 | 4 | -12 | -88 | 8
COc1ccccc1-c1nc(-c2ccccn2)no1 | -48 | -25 | 5 | -50 | -12 | -32
CC(=O)c1sc(Nc2ccccn2)nc1C | -1 | 3 | 23* | 9 | -3 | 23
Cc1cccc(NC(=O)c2cc3ccccc3o2)c1 | -1 | 4 | 1 | 26 | -15 | 90*
COc1ccc2c(c1)C(C)=CC(C)(C)N2C(=O)CSc1nnc(-c2ccc(C)cc2)o1 | 0 | -6 | -2 | 11 | 2 | 20
CCN(CC)S(=O)(=O)c1ccc(Nc2nc3ccccc3n3nnnc23)cc1 | 5 | 4 | 0 | 70* | -3 | 49
O=C(O)c1oc2ccc(Br)cc2c1-n1cccc1 | 5 | 3 | 5 | 10 | -1 | -14
O=C(CCn1c(=S)[nH]c2cc3c(cc2c1=O)OCO3)N1CCN(C2CCCCC2)CC1 | x | 7 | x | -8 | -3 | 7
CCOc1cccc(C(=O)Nc2ccccc2N2CCN(C(=O)C(C)C)CC2)c1 | 0 | 6 | 1 | -8 | 6 | -18
CCN(CC)CCNC(=O)CCCCn1c(=S)[nH]c2c([nH]c3ccc(OC)cc32)c1=O | 30* | 13 | 1 | 4 | -38 | -6
